Active and inactive are the calls of the source. The calls are words filed in the database; no cut-off is given here. Bridge positions count the residues as written; N and C are the ends. Peptide text beside a SMILES is read from it. I, II: the chains in the order shown.

The first assay relates to Staphylococcus aureus. The assay can be described thus: Antimicrobial activity against methicillin-resistant Staphylococcus aureus CCARM 3696 by radial diffusion assay incubated with chymotrypsin. The assay is classed as functional, organism-based.
On to `CC(C)C[C@H](NC(=O)CNC(=O)[C@H](Cc1cnc[nH]1)NC(=O)[C@H](Cc1cnc[nH]1)NC(=O)[C@H](CC(C)C)NC(=O)[C@H](CC(C)C)NC(=O)[C@H](C)NC(=O)[C@H](CC(N)=O)NC(=O)[C@H](CC(C)C)NC(=O)[C@H](Cc1c[nH]c2ccccc12)NC(=O)[C@@H](N)CCCCN)C(=O)N[C@@H](CC(N)=O)C(=O)N[C@@H](CSSC[C@H](NC(=O)[C@H](CC(N)=O)NC(=O)[C@H](CC(C)C)NC(=O)CNC(=O)[C@H](Cc1cnc[nH]1)NC(=O)[C@@H](N)Cc1cnc[nH]1)C(=O)N[C@@H](C)C(=O)N[C@@H](CCCCN)C(=O)NCC(=O)N[C@H](C(=O)N[C@@H](CC(C)C)C(=O)N[C@@H](C)C(N)=O)C(C)C)C(=O)N[C@@H](C)C(=O)N[C@@H](CCCCN)C(=O)NCC(=O)N[C@H](C(=O)N[C@@H](CC(C)C)C(=O)N[C@@H](C)C(N)=O)C(C)C` (I: H-KWLNALLHHGLNCAKGVLA-NH2 / II: H-HHGLNCAKGVLA-NH2; disulfide I:13-II:6), for which the outcome was Active.
Same read-out and setting: to `CC(C)C[C@H](NC(=O)[C@H](CC(C)C)NC(=O)[C@H](C)NC(=O)[C@H](CC(N)=O)NC(=O)[C@H](CC(C)C)NC(=O)[C@H](Cc1c[nH]c2ccccc12)NC(=O)[C@@H](N)CCCCN)C(=O)O` (H-KWLNALL-OH) belongs “inactive”; to `CC(C)C[C@H](NC(=O)CNC(=O)[C@H](Cc1cnc[nH]1)NC(=O)[C@@H](N)Cc1cnc[nH]1)C(=O)N[C@@H](CC(N)=O)C(=O)N[C@@H](CSSC[C@H](NC(=O)[C@H](CC(N)=O)NC(=O)[C@H](CC(C)C)NC(=O)CNC(=O)[C@H](Cc1cnc[nH]1)NC(=O)[C@@H](N)Cc1cnc[nH]1)C(=O)N[C@@H](C)C(=O)N[C@@H](CCCCN)C(=O)NCC(=O)N[C@H](C(=O)N[C@@H](CC(C)C)C(=O)N[C@@H](C)C(N)=O)C(C)C)C(=O)N[C@@H](C)C(=O)N[C@@H](CCCCN)C(=O)NCC(=O)N[C@H](C(=O)N[C@@H](CC(C)C)C(=O)N[C@@H](C)C(N)=O)C(C)C` (I: H-HHGLNCAKGVLA-NH2 / II: H-HHGLNCAKGVLA-NH2; disulfide I:6-II:6), “Active”.

A further assay concerns Staphylococcus aureus. The assay is described as follows: Antimicrobial activity against methicillin-resistant Staphylococcus aureus CCARM 3696 by radial diffusion assay. The assay is classed as functional, organism-based. The essentials: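 Radial diffusion. Washed mid-log MRSA (4 × 10^6 CFU) was mixed into 10 ml underlay of 1% agarose and 0.03% TSB in 9 mM NaP/1 mM sodium citrate, pH 7.4. Wells 3 mm wide received 5 μl of peptide at 200 μg/ml in 0.01% acetic acid. After 3 h at 37°C, a 1% agarose/6% TSB overlay was added and plates were incubated overnight. Clear zone diameter was read in units, 0.1 mm = 1 unit.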
On to `CC(C)C[C@H](NC(=O)CNC(=O)[C@H](Cc1cnc[nH]1)NC(=O)[C@H](Cc1cnc[nH]1)NC(=O)[C@H](CC(C)C)NC(=O)[C@H](CC(C)C)NC(=O)[C@H](C)NC(=O)[C@H](CCCCN)NC(=O)[C@H](CCCCN)NC(=O)[C@H](Cc1c[nH]c2ccccc12)NC(=O)[C@@H](N)CCCCN)C(=O)N[C@@H](CC(N)=O)C(=O)N[C@@H](CSSC[C@H](NC(=O)[C@H](CC(N)=O)NC(=O)[C@H](CC(C)C)NC(=O)CNC(=O)[C@H](Cc1cnc[nH]1)NC(=O)[C@H](Cc1cnc[nH]1)NC(=O)[C@@H](N)CC(C)C)C(=O)N[C@@H](C)C(=O)N[C@@H](CCCCN)C(=O)NCC(=O)N[C@H](C(=O)N[C@@H](CC(C)C)C(=O)N[C@@H](C)C(N)=O)C(C)C)C(=O)N[C@@H](C)C(=O)N[C@@H](CCCCN)C(=O)NCC(=O)N[C@H](C(=O)N[C@@H](CC(C)C)C(=O)N[C@@H](C)C(N)=O)C(C)C` (I: H-KWKKALLHHGLNCAKGVLA-NH2 / II: H-LHHGLNCAKGVLA-NH2; disulfide I:13-II:7), for which the result was Active.
On the same count and under the same terms, to `CC(C)C[C@H](NC(=O)CNC(=O)[C@H](Cc1cnc[nH]1)NC(=O)[C@H](Cc1cnc[nH]1)NC(=O)[C@H](CC(C)C)NC(=O)[C@H](CC(C)C)NC(=O)[C@H](C)NC(=O)[C@H](CCCCN)NC(=O)[C@@H](N)CCCCN)C(=O)N[C@@H](CC(N)=O)C(=O)N[C@@H](CSSC[C@H](NC(=O)[C@H](CC(N)=O)NC(=O)[C@H](CC(C)C)NC(=O)CNC(=O)[C@H](Cc1cnc[nH]1)NC(=O)[C@@H](N)Cc1cnc[nH]1)C(=O)N[C@@H](C)C(=O)N[C@@H](CCCCN)C(=O)NCC(=O)N[C@H](C(=O)N[C@@H](CC(C)C)C(=O)N[C@@H](C)C(N)=O)C(C)C)C(=O)N[C@@H](C)C(=O)N[C@@H](CCCCN)C(=O)NCC(=O)N[C@H](C(=O)N[C@@H](CC(C)C)C(=O)N[C@@H](C)C(N)=O)C(C)C` (I: H-KKALLHHGLNCAKGVLA-NH2 / II: H-HHGLNCAKGVLA-NH2; disulfide I:11-II:6) belongs “inactive”.
Same read-out and setting: to `CC(C)C[C@H](NC(=O)CNC(=O)[C@H](Cc1cnc[nH]1)NC(=O)[C@H](Cc1cnc[nH]1)NC(=O)[C@H](CC(C)C)NC(=O)[C@H](CC(C)C)NC(=O)[C@H](C)NC(=O)[C@H](CCCCN)NC(=O)[C@H](CCCCN)NC(=O)[C@H](Cc1c[nH]c2ccccc12)NC(=O)[C@@H](N)CCCCN)C(=O)N[C@@H](CC(N)=O)C(=O)N[C@@H](CSSC[C@H](NC(=O)[C@H](CC(N)=O)NC(=O)[C@H](CC(C)C)NC(=O)CNC(=O)[C@H](Cc1cnc[nH]1)NC(=O)[C@@H](N)Cc1cnc[nH]1)C(=O)N[C@@H](C)C(=O)N[C@@H](CCCCN)C(=O)NCC(=O)N[C@H](C(=O)N[C@@H](CC(C)C)C(=O)N[C@@H](C)C(N)=O)C(C)C)C(=O)N[C@@H](C)C(=O)N[C@@H](CCCCN)C(=O)NCC(=O)N[C@H](C(=O)N[C@@H](CC(C)C)C(=O)N[C@@H](C)C(N)=O)C(C)C` (I: H-KWKKALLHHGLNCAKGVLA-NH2 / II: H-HHGLNCAKGVLA-NH2; disulfide I:13-II:6) belongs “Active”; to `CC(C)C[C@H](NC(=O)CNC(=O)[C@H](Cc1cnc[nH]1)NC(=O)[C@H](Cc1cnc[nH]1)NC(=O)[C@H](CC(C)C)NC(=O)[C@H](CC(C)C)NC(=O)[C@H](C)NC(=O)[C@H](CCCCN)NC(=O)[C@H](CCCCN)NC(=O)[C@H](Cc1c[nH]c2ccccc12)NC(=O)[C@@H](N)CCCCN)C(=O)N[C@@H](CC(N)=O)C(=O)N[C@@H](CSSC[C@H](NC(=O)[C@H](CC(N)=O)NC(=O)[C@H](CC(C)C)NC(=O)CNC(=O)[C@H](Cc1cnc[nH]1)NC(=O)[C@H](Cc1cnc[nH]1)NC(=O)[C@H](CC(C)C)NC(=O)[C@H](CC(C)C)NC(=O)[C@H](C)NC(=O)[C@H](CCCCN)NC(=O)[C@@H](N)CCCCN)C(=O)N[C@@H](C)C(=O)N[C@@H](CCCCN)C(=O)NCC(=O)N[C@H](C(=O)N[C@@H](CC(C)C)C(=O)N[C@@H](C)C(N)=O)C(C)C)C(=O)N[C@@H](C)C(=O)N[C@@H](CCCCN)C(=O)NCC(=O)N[C@H](C(=O)N[C@@H](CC(C)C)C(=O)N[C@@H](C)C(N)=O)C(C)C` (I: H-KWKKALLHHGLNCAKGVLA-NH2 / II: H-KKALLHHGLNCAKGVLA-NH2; disulfide I:13-II:11), “Active”.

Values taken from ChEMBL document CHEMBL1275595, “Antimicrobial activity of a halocidin-derived peptide resistant to attacks by proteases” (2010).
